# Results of several laboratories.
# Each line is one published result; the experiments were not run side by side.
# Effect on: cell growth or viability
SMILES,cell line,method,time,IC50
Nc1ccn([C@@H]2O[C@H](CO)[C@@H](O)C2(F)F)c(=O)n1,Panc 04.03,MTT,72 h,0.19 µM
Nc1ncc(-c2cnn(C3CCNCC3)c2)cc1-c1nnc(CC2CC2)o1,CMK,trypan blue,72 h,0.653 µM
Cc1ccc2nc(-c3cccnc3)[nH]c2c1,MDA-MB-231,MTT,48 h,89 µM
COC(=O)CN=c1scc(-c2ccccc2)n1-c1ccccc1C,Panc 04.03,MTT,72 h,> 100 µM
"Cl.Oc1cccc2c1[nH]c1c(C3=CC4(O)CC/C=C\CCCCN5CCC3C3(CC6/C=C\CCCCN6C43)C5)nccc12 (single isomer, unassigned; (+))",LLC-PK11,neutral red,48 h,1.85 µg/mL
COc1cc(OC)c2c(=O)cc(-c3cccc(Br)c3)oc2c1,HS27,MTT,24 h,128 µM
Clc1ccc(-c2nc3ccccc3n2Cc2ccccc2)cc1,MDA-MB-231,MTT,,35 µM
CC(=O)c1ccc(/N=N/c2cc(/C=C/C(=O)O)ccc2O)cc1,A-375,MTT,,> 50 µM
C/C=C(/C)C(=O)OC[C@H]1[C@@H](Cc2ccc(C(F)(F)F)cc2)CO[C@@H]1c1ccccc1,rat VSMC,resazurin,48 h,4.2 µM
COc1cc(OC)c2c(=O)cc(-c3ccccc3Br)oc2c1,HS27,MTT,24 h,> 200 µM
Cc1ccc2nc(-c3ccc4c(c3)OCO4)[nH]c2c1,MDA-MB-231,MTT,48 h,> 100 µM
COc1cc(OC)c2c(=O)cc(-c3ccccc3Br)oc2c1-c1c(OC)cc(OC)c2c(=O)cc(-c3ccccc3Br)oc12,HS27,MTT,24 h,> 200 µM
Oc1c(I)cc(Cl)c2cccnc12,BEL-7404,MTT,48 h,65.1 µM
Cc1ccc2nc(-c3ccc(F)cc3)n(Cc3ccccc3)c2c1,MDA-MB-231,MTT,,28.5 µM
COc1ccc(-c2cc(=O)c3c(OC)cc(C)c(-c4c(C)cc(OC)c5c(=O)cc(-c6ccc(OC)cc6)oc45)c3o2)cc1,HS27,MTT,24 h,> 200 µM
O=C(Nc1ccc2[nH]nc(-c3ccncc3)c2c1)[C@@H]1CCN(CC(=O)N2CCN(c3ccc(-c4ncccn4)cc3)CC2)C1,A-375,resazurin,96 h,0.037 µM
COc1cc(OC)c2c(=O)cc(-c3ccc(N(C)C)cc3)oc2c1,HS27,MTT,24 h,> 200 µM
COC(=O)CN=c1scc(-c2ccccc2)n1-c1ccc(Cl)cc1,Panc 04.03,MTT,72 h,52.1 µM
Cc1ccc2nc(-c3cccc([N+](=O)[O-])c3)[nH]c2c1,MDA-MB-231,MTT,48 h,> 100 µM
COc1cc(OC)c2c(=O)cc(-c3ccc(C(F)(F)F)cc3)oc2c1-c1c(OC)cc(OC)c2c(=O)cc(-c3ccc(C(F)(F)F)cc3)oc12,HS27,MTT,24 h,> 200 µM
COc1ccc(C(=O)O[C@@H]2CN3Cc4c(cc5c(c4OC)OCO5)[C@@]24C=C[C@H](OC)C[C@@H]34)cc1OC,MRC5,WST-1,,6.1 µM
Fc1cccc(Cl)c1-c1nc2ccccc2[nH]1,MDA-MB-231,MTT,48 h,69 µM
